Experimental findings from ChEMBL document CHEMBL1141097, “Indole-3-acetic acid antagonists of the prostaglandin D2 receptor CRTH2” (J Med Chem, 2005) are described below.

Data set [1] concerns the target T1, Prostaglandin D2 receptor 2 (Homo sapiens, UniProt Q9Y5Y4).
T1 sequence (Q9Y5Y4 whole entry): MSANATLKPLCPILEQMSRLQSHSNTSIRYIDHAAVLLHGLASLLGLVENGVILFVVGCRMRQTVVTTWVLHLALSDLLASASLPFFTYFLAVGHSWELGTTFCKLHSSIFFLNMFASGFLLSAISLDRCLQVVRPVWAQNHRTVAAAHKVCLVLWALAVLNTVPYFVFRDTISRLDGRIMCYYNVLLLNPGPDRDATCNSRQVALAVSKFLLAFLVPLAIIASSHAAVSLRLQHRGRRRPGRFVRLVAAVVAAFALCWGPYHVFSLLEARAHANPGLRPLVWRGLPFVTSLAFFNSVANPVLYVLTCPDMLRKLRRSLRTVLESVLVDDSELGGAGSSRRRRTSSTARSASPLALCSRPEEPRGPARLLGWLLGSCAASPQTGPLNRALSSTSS
In words: Concentration required to inhibit PGD-2 (10 nM) stimulated [Ca2+] flux in CHO cells expressing human CRTH2 receptor. The data set is classed as cell-based. The essentials:
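CHO cells expressing human CRTH2 were stimulated with 10 nM PGD2 and calcium mobilization was read. Inhibition is expressed as IC50. Antagonism was also tested by parallel shifts of the PGD2 dose–response curve with increasing antagonist (pA2).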

Data set [2] deals with T2, Prostaglandin D2 receptor (Homo sapiens, UniProt Q13258).
T2 sequence (Q13258 whole entry): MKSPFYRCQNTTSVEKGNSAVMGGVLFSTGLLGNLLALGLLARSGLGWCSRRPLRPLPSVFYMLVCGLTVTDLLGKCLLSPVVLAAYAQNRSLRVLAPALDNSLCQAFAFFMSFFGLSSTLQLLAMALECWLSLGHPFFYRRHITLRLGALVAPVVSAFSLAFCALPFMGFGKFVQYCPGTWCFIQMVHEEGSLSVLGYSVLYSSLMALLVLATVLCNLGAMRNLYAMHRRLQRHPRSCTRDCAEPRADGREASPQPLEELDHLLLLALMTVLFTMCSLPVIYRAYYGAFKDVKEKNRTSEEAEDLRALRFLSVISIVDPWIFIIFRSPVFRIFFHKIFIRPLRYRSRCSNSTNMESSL
The data set can be described thus: Binding affinity towards human DP receptor expressed in CHO cells. The data set is classed as cell-based. The gist of the method:
(§1)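 Radioligand binding on membranes from CHO cells expressing recombinant human CRTH2 or human DP receptor, reported as Ki.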

In data set [3] the target is T1, Prostaglandin D2 receptor 2. The data set can be described thus: Binding affinity towards human CRTH2 receptor expressed in CHO cells. The data set is classed as cell-based. The gist of the method:
as §1

Data set [4] can be described thus: Area under curve for the compound upon i.v. dose of 1 mg/kg in rats. Also on record: dose 1 mg/kg, route intravenous. The data set is classed as ADME, organism-based. Conditions: rat, in vivo, iv. The gist of the method: (§2)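 Rats given a single dose, 1 mg/kg intravenous or 10 mg/kg oral, then sampled for plasma levels. Cmax, Tmax and AUCinf come from the plasma concentration–time profile.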

A short description of data set [5]: Oral bioavailability upon p.o. dose of 10 mg/kg in rats. The data set is classed as ADME, organism-based. Particulars: rat, in vivo.
The nature of data set [6]: Time taken by the compound to reach its maximum concentration in plasma upon p.o. dose of 10 mg/kg in rats. The data set is classed as ADME, organism-based. Also on record: dose 10 mg/kg, route oral. Particulars: rat, po. The gist of the method: as §2
Data set [7] is described as follows: Maximum plasma concentration upon i.v. dose of 1 mg/kg in rats. Details: dose 1 mg/kg, route intravenous. The data set is classed as ADME, organism-based. Conditions: rat, iv. The gist of the method:
as §2

The nature of data set [8]: Area under curve for the compound upon p.o. dose of 10 mg/kg in rats. The data set is classed as ADME, organism-based. Also on record: dose 10 mg/kg, route oral. Particulars: rat, in vivo, po. The gist of the method: as §2
Data set [9] in a line: Maximum plasma concentration upon p.o. dose of 10 mg/kg in rats. The data set is classed as ADME, organism-based. Details: dose 10 mg/kg, route oral. Conditions: rat, po. The essentials:
as §2

Data set [10] addresses T1, Prostaglandin D2 receptor 2. The data set can be described thus: In vitro agonist potency towards human CRTH2 receptor expressed in CHO cells; range 15 to 50 nM.
For data set [11] the target is unchanged. The data set can be described thus: Binding affinity towards human CRTH2 receptor expressed in CHO cells; range 25 nM to 8 uM. The data set is classed as cell-based.

pEC50, pIC50, pKi: −log10 of the molar value.

A word on the pIC50: it is the negative decadic logarithm of the IC50, by convention in mol/L. Low values mean a large IC50, high ones a small IC50. Broadly, the pKi is the negative decadic logarithm of the Ki, by convention in mol/L. `Cc1ccc(S(=O)(=O)n2c(C)c(CC(=O)O)c3cc(F)ccc32)cc1` gave a pIC50 in data set [1] of 5.66. Moreover, the pKi in data set [2] was less than 5.00; in data set [3], 6.34.
In data set [1], `Cc1nc(S(=O)(=O)n2c(C)c(CC(=O)O)c3cc(F)ccc32)cn1C` showed a pIC50 of less than 5.00. Also, the pKi in [2] is less than 5.00; in data set [3] it was 5.53.
The compound `Cc1c(CC(=O)O)c2cc(F)ccc2n1S(=O)(=O)c1ccc(Cl)cc1` had a pIC50 in [1] of 7.59. Further, the pKi is 5.07 in [2] and 7.54 in data set [3].
For `Cc1c(CC(=O)O)c2cc(F)ccc2n1S(=O)(=O)c1ccccc1`, in that order: 6.01, 5.31 and 6.60.
By AUC is commonly meant the area under the concentration-time curve, a measure of exposure. A higher AUC goes with high exposure. As a reminder, the bioavailability is dose-corrected exposure relative to a reference, in per cent. For orientation: Tmax means the time from dosing to the highest level. Usually Cmax stands for the maximum level reached in the sampled fluid or tissue. Take `Cc1c(CC(=O)O)c2cc(F)ccc2n1S(=O)(=O)c1ccc(S(C)(=O)=O)cc1`: the AUC in [4] turned out to be 619 ng·h/mL; in data set [8] it was 3480 ng·h/mL. The compound further gave a bioavailability in data set [5] of 56%. Besides, the Tmax in [6] turned out to be 1.8 h. In data set [1], the pIC50 was 6.80. For the same compound, the pKi is less than 5.00 in data set [2] and 7.17 in [3]. The figures for the Cmax in [7] and in data set [9] were 1800 ng/mL and 332 ng/mL, respectively.
In data set [1], `CCCCS(=O)(=O)n1c(C)c(CC(=O)O)c2cc(F)ccc21` gave a pIC50 of 6.07. The pKi was less than 5.00 in data set [2] and 6.20 in data set [3].
Compound `O=C(O)C[C@@H]1CCn2c1c(Sc1ccc(Cl)cc1)c1ccc(F)cc12` showed a pKi in data set [3] of 9.10.
Compound `Cc1c(CC(=O)O)c2cc(F)ccc2n1S(=O)(=O)c1cccc(F)c1` showed a pIC50 in data set [1] of 6.19. In addition, the negative logarithm of the Ki (pKi) in data set [2] was 5.16; in data set [3], 6.65.
In the same order, the values of `COc1ccc(S(=O)(=O)n2c(C)c(CC(=O)O)c3cc(F)ccc32)cc1` are 6.50, 5.11 and 6.52.
`CSc1ccc(C=C2C(C)=C(CC(=O)O)c3cc(F)ccc32)cc1` [SULINDAC SULFIDE]: the pKi in data set [3] was 5.46.
Consider `Cc1c(CC(=O)O)c2cc(F)ccc2n1S(=O)(=O)c1cc(Cl)ccc1Cl`, for which, in data set [1], the pIC50 was 7.36. For the same compound, the pKi in [2] is 5.73; in [3], 7.72.
Compound `Cc1c(CC(=O)O)c2cc(F)ccc2n1S(=O)(=O)c1ccc(F)cc1` showed a pIC50 in [1] of 6.80. Further, the pKi in data set [2] was less than 5.00; in [3], 7.15.
What is called pEC50 is −log10 of the EC50, conventionally taken in molar units. Lower therefore signals a high EC50. Consider `COc1ccc2c(c1)c(CC(=O)O)c(C)n2C(=O)c1ccc(Cl)cc1` [INDOMETHACIN], for which the pEC50 in data set [10] was 7.30. In [11], the pKi is 5.10.
